Data: ChEMBL document CHEMBL1287724, “Discovery of INCB3344, a potent, selective and orally bioavailable antagonist of human and murine CCR2” (Bioorg Med Chem Lett, 2010)
One block for each compound: values may come before it.

Columns and labels:
[1] = target: C-C chemokine receptor type 2 (Homo sapiens, UniProt P41597); assay: Displacement of [125I]MCP1 from human CCR2 after 30 mins by gamma counter
[2] = target: C-C chemokine receptor type 2 (Mus musculus, UniProt P51683); assay: Displacement of [125I]MCP1 from mouse CCR2 after 30 mins by gamma counter
[3] = Protein binding in human serum assessed as unbound fraction; assay type: ADME, cell-free; conditions: read-out: PB
[4] = Protein binding in mouse serum assessed as unbound fraction; assay type: ADME, cell-free; conditions: read-out: PB
[5] = target: T1, C-C chemokine receptor type 2 (Rattus norvegicus, UniProt O55193); assay: Inhibition of rat CCR2
T1 sequence (O55193 whole entry): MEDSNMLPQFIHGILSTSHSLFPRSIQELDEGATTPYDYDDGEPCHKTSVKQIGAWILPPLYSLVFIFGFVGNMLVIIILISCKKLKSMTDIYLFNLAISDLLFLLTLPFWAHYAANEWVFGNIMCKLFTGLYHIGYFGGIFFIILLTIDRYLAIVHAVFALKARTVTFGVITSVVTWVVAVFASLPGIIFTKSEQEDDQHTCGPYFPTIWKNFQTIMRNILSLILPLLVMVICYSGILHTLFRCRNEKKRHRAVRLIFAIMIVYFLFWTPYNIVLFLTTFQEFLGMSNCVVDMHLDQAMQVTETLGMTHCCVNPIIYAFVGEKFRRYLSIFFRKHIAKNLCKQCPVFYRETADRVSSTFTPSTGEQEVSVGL

CCR2 protein = target: T2, CCR2 protein (Macaca fascicularis, UniProt Q6Y3N0); assay: Inhibition of cynomolgus CCR2
T2 sequence (Q6Y3N0 whole entry): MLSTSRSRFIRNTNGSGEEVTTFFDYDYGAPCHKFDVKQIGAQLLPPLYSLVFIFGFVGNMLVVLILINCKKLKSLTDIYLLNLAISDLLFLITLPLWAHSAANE

[6] = target: T3, C-C chemokine receptor type 1 (Mus musculus, UniProt P51675); assay: Inhibition of mouse CCR1
T3 sequence (P51675 whole entry): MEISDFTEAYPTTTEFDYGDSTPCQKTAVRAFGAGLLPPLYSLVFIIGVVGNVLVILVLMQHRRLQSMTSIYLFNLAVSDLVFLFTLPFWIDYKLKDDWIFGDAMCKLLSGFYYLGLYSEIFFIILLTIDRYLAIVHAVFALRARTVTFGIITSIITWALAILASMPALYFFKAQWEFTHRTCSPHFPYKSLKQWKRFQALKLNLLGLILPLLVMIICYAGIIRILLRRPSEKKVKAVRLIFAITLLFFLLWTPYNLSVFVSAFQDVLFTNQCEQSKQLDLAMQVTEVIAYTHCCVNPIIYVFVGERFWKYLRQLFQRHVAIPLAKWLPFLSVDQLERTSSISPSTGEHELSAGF

[7] = target: C-C chemokine receptor type 5 (Mus musculus, UniProt P51682); assay: Inhibition of mouse CCR5
[8] = Clearance in CD-1 mouse at 5 mg/kg, iv; assay type: ADME, organism-based; design: dose 5 mg/kg, route intravenous; conditions: in vivo
Method in brief: (§1)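 CD-1 mice dosed intravenously at 5 mg/kg and orally at 10 mg/kg. Clearance, steady-state volume of distribution and half-life were taken from the iv arm. Cmax and AUC were taken from the po arm. Oral bioavailability was derived from the po and iv exposures.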

Mus musculus = assay: Volume of distribution at steady state in CD-1 mouse at 5 mg/kg, iv; assay type: ADME, organism-based; design: dose 5 mg/kg, route intravenous; conditions: in vivo; method in brief: as §1
[9] = Half life in CD-1 mouse at 5 mg/kg, iv; assay type: ADME, organism-based; design: dose 5 mg/kg, route intravenous; conditions: in vivo; method in brief: as §1
[10] = Cmax in CD-1 mouse at 10 mg/kg, po; assay type: ADME, organism-based; design: dose 10 mg/kg, route oral; conditions: in vivo; method in brief: as §1
[11] = AUC in CD-1 mouse at 10 mg/kg, po; assay type: ADME, organism-based; design: dose 10 mg/kg, route oral; conditions: plasma; method in brief: as §1
[12] = Oral bioavailability in CD-1 mouse at 10 mg/kg, po; assay type: ADME, organism-based; conditions: in vivo; method in brief: as §1
[13] = Cmax in BALB/c mouse at 10 mg/kg, po; assay type: ADME, organism-based; design: dose 10 mg/kg, route oral; conditions: in vivo
[14] = AUC in BALB/c mouse at 10 mg/kg, po; assay type: ADME, organism-based; design: dose 10 mg/kg, route oral; conditions: plasma
[15] = target: Voltage-gated inwardly rectifying potassium channel KCNH2 (Homo sapiens, UniProt Q12809)
Sequence of Voltage-gated inwardly rectifying potassium channel KCNH2 (Q12809 whole entry): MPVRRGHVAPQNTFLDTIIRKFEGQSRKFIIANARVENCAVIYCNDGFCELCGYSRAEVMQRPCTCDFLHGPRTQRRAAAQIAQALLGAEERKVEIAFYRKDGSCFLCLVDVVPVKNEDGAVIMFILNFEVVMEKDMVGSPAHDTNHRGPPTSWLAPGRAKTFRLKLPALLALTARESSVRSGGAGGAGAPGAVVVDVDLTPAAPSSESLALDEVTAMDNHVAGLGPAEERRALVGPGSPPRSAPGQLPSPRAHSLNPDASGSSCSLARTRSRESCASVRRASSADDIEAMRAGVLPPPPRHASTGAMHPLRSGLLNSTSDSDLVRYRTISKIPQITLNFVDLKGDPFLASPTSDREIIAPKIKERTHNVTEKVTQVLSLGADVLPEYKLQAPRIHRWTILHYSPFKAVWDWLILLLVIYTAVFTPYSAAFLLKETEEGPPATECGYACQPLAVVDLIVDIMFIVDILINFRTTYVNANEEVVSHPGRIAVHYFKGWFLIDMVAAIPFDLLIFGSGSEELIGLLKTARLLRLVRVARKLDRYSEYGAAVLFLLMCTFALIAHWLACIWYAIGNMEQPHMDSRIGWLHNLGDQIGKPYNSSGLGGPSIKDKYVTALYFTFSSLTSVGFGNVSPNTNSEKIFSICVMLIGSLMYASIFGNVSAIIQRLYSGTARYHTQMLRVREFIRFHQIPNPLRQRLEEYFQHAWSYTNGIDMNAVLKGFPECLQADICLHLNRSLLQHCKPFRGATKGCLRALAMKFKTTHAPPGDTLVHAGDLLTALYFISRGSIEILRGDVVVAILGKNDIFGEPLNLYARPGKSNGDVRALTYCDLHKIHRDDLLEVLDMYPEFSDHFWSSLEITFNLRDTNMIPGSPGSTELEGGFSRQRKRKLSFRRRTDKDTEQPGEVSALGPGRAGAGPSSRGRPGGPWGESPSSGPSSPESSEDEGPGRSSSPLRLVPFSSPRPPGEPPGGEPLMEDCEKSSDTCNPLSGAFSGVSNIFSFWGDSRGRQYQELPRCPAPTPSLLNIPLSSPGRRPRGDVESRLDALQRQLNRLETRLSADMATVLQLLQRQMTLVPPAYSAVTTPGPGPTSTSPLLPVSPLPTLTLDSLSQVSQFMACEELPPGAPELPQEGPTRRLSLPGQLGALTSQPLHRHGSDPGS

Sequence of C-C chemokine receptor type 2 (Mus musculus, UniProt P51683) (P51683 whole entry): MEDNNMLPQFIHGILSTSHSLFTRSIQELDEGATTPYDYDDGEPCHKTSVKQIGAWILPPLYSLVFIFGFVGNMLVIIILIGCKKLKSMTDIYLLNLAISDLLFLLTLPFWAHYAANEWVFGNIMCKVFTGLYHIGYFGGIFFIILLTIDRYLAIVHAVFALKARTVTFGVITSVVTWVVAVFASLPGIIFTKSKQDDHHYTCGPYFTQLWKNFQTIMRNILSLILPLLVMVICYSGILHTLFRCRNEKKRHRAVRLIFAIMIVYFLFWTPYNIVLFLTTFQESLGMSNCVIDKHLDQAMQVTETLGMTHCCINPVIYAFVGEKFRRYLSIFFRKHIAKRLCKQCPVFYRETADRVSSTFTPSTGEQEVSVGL
Sequence of C-C chemokine receptor type 2 (Homo sapiens, UniProt P41597) (P41597 whole entry): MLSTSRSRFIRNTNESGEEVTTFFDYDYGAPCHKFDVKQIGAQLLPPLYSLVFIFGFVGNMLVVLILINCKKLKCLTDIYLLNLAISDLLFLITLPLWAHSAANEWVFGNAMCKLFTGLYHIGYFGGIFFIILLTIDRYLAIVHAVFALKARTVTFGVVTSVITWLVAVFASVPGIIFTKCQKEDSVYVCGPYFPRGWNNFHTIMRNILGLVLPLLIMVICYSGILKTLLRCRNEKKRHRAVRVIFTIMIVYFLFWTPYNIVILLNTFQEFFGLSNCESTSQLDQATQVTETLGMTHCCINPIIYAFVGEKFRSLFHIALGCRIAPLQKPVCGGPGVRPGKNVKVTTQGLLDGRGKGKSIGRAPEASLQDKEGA
Sequence of C-C chemokine receptor type 5 (P51682 whole entry): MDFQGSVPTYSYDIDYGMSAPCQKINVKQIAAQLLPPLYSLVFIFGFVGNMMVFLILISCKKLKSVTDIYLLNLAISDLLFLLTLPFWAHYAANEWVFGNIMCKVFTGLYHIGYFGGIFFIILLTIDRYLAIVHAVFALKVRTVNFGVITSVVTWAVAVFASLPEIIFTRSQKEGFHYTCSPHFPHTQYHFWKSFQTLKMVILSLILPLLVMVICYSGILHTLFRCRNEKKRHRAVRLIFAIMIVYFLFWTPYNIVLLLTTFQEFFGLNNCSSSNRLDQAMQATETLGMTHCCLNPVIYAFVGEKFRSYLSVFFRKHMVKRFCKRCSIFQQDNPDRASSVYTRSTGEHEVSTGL

IC50 [1]: 17 nM
IC50 [2]: 51 nM
Compound: O=C(CNC(=O)c1cccc(C(F)(F)F)c1)N[C@H]1CN([C@H]2CC[C@@H](c3ccccc3)CC2)C[C@@H]1OCc1ccccc1

IC50 [1]: 2.3 nM
IC50 [2]: 10 nM
fraction unbound [3]: 0.26
fraction unbound [4]: 0.18
Compound: CCO[C@H]1CN([C@H]2CC[C@@](O)(c3ccccc3)CC2)C[C@@H]1NC(=O)CNC(=O)c1cccc(C(F)(F)F)c1

IC50 [1]: 2.3 nM
IC50 [2]: 2.1 nM
fraction unbound [4]: 0.079
Compound: CCO[C@H]1CN([C@H]2CC[C@@](O)(c3ccc(C)cc3)CC2)C[C@@H]1NC(=O)CNC(=O)c1cccc(C(F)(F)F)c1

fraction unbound [3]: 0.24
fraction unbound [4]: 0.15
IC50 [5]: 7.3 nM
IC50 (CCR2 protein): 16 nM
IC50 [6]: > 1000 nM
IC50 [7]: > 3000 nM
clearance [8]: 85 mL/min/kg
Vdss (Mus musculus): 2.8 L/kg
half-life [9]: 1 h
Cmax [10]: 1890 nM
AUC [11]: 2.66 µM·h
bioavailability [12]: 47%
Cmax [13]: 961 nM
AUC [14]: 3.89 µM·h
Compound: CCO[C@H]1CN([C@H]2CC[C@@](O)(c3ccc4c(c3)OCO4)CC2)C[C@@H]1NC(=O)CNC(=O)c1cccc(C(F)(F)F)c1
IC50 [15]: 13000 nM

IC50 [1]: 120 nM
Compound: O=C(CNC(=O)c1cccc(C(F)(F)F)c1)N[C@H]1CN([C@H]2CC[C@@H](c3ccccc3)C2)C[C@@H]1O

IC50 [1]: > 1000 nM
Compound: O=C(CNC(=O)c1cccc(C(F)(F)F)c1)N[C@H]1CN([C@H]2CC[C@H](c3ccccc3)C2)C[C@@H]1O

IC50 [1]: > 1000 nM
Compound: O=C(CNC(=O)c1cccc(C(F)(F)F)c1)N[C@H]1CN([C@H]2CCC[C@@H](c3ccccc3)C2)C[C@@H]1O

IC50 [1]: > 1000 nM
Compound: O=C(CNC(=O)c1cccc(C(F)(F)F)c1)N[C@H]1CN([C@H]2CCC[C@H](c3ccccc3)C2)C[C@@H]1O

IC50 [1]: 7.4 nM
IC50 [2]: 186 nM
fraction unbound [3]: 0.026
Compound: O=C(CNC(=O)c1cccc(C(F)(F)F)c1)N[C@H]1CN([C@H]2CC[C@@H](c3ccccc3)CC2)C[C@@H]1O

IC50 [1]: > 1000 nM
Compound: O=C(CNC(=O)c1cccc(C(F)(F)F)c1)N[C@H]1CN([C@H]2CC[C@H](c3ccccc3)CC2)C[C@@H]1O

IC50 [1]: 649 nM
Compound: O=C(CNC(=O)c1cccc(C(F)(F)F)c1)N[C@H]1CN(C2CCN(c3ccccc3)CC2)C[C@@H]1O

IC50 [1]: 0.95 nM
IC50 [2]: 1.9 nM
fraction unbound [3]: < 0.005
fraction unbound [4]: 0.023
Compound: CCO[C@H]1CN([C@H]2CC[C@@H](c3ccccc3)CC2)C[C@@H]1NC(=O)CNC(=O)c1cccc(C(F)(F)F)c1

IC50 [1]: 2.9 nM
IC50 [2]: 1.9 nM
Compound: CCCO[C@H]1CN([C@H]2CC[C@@H](c3ccccc3)CC2)C[C@@H]1NC(=O)CNC(=O)c1cccc(C(F)(F)F)c1

IC50 [1]: 47 nM
IC50 [2]: 54 nM
Compound: CCCCO[C@H]1CN([C@H]2CC[C@@H](c3ccccc3)CC2)C[C@@H]1NC(=O)CNC(=O)c1cccc(C(F)(F)F)c1
